Data: ChEMBL document CHEMBL1800057, “Discovery of dual inducible/neuronal nitric oxide synthase (iNOS/nNOS) inhibitor development candidate 4-((2-cyclobutyl-1H-imidazo[4,5-b]pyrazin-1-yl)methyl)-7,8-difluoroquinolin-2(1H)-one (KD7332) part 2: identification of a novel, potent, and selective series of benzimidazole-quinolinone …” (J Med Chem, 2010)

Experiments:
[1] = Bioavailability in rhesus monkey at 3 mg/kg, iv and 10 mg/kg, po; format: ADME, organism-based, Macaca mulatta; conditions: in vivo
Outline: (§1)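 Rhesus pharmacokinetics: 3 mg/kg iv and 10 mg/kg po, HCl salt. Clp, t1/2, Vdss, Cmax, AUC, oral t1/2 and %F reported.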

[2] = Volume of distribution at steady state in rhesus monkey at 3 mg/kg, iv and 10 mg/kg, po; format: ADME, organism-based, Macaca mulatta; conditions: in vivo, read-out: Vdss; outline: as §1
[3] = Cmax in rhesus monkey at 3 mg/kg, iv and 10 mg/kg, po; format: ADME, organism-based, Macaca mulatta; conditions: in vivo; outline: as §1
[4] = Half life in rhesus monkey at 3 mg/kg, iv and 10 mg/kg, po; format: ADME, organism-based, Macaca mulatta; conditions: in vivo; outline: as §1
[5] = Half life in rhesus monkey at 10 mg/kg, po; format: ADME, organism-based, Macaca mulatta; parameters: dose 10 mg/kg, route oral; conditions: in vivo
[6] = AUC in rhesus monkey at 3 mg/kg, iv and 10 mg/kg, po; format: ADME, organism-based, Macaca mulatta; conditions: plasma; outline: as §1
[7] = Plasma clearance in rhesus monkey at 3 mg/kg, iv and 10 mg/kg, po; format: ADME, organism-based, Macaca mulatta; outline: as §1
Mus musculus [8] = assay: Inhibition of LPS-induced iNOS activation in BALB/c mouse assessed as plasma nitrate levels administered via oral gavage before LPS challenge measured after 6 to 8 hrs using 2,3-diaminonaphthalene by fluorescence assay; format: functional
Outline: (§2)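 Male BALB/c mice dosed by oral gavage (90% PEG/5% Tween 80/5% PVP + 0.5% w/v CMC) immediately before LPS (10 mg/kg ip in 0.9% NaCl). Mice killed at 6 h. EDTA plasma analysed for nitrate and drug levels; nitrite measured by DAN fluorescence.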

Homo sapiens [9] = species on record: Homo sapiens; assay: Ratio of IC50 for human eNOS to EC50 for human iNOS
[10] = Plasma clearance in mouse at 3 mg/kg, iv and 10 mg/kg, po; format: ADME, organism-based
[11] = molecular target: T1, Nitric oxide synthase, inducible (Mus musculus, UniProt P29477); assay: Inhibition of mouse iNOS expressed in HEK293 cells assessed as inhibition of nitric oxide production after 18 hrs using 2,3-diaminonaphthalene by fluorescence assay; format: cell-based
T1 sequence (P29477 whole entry): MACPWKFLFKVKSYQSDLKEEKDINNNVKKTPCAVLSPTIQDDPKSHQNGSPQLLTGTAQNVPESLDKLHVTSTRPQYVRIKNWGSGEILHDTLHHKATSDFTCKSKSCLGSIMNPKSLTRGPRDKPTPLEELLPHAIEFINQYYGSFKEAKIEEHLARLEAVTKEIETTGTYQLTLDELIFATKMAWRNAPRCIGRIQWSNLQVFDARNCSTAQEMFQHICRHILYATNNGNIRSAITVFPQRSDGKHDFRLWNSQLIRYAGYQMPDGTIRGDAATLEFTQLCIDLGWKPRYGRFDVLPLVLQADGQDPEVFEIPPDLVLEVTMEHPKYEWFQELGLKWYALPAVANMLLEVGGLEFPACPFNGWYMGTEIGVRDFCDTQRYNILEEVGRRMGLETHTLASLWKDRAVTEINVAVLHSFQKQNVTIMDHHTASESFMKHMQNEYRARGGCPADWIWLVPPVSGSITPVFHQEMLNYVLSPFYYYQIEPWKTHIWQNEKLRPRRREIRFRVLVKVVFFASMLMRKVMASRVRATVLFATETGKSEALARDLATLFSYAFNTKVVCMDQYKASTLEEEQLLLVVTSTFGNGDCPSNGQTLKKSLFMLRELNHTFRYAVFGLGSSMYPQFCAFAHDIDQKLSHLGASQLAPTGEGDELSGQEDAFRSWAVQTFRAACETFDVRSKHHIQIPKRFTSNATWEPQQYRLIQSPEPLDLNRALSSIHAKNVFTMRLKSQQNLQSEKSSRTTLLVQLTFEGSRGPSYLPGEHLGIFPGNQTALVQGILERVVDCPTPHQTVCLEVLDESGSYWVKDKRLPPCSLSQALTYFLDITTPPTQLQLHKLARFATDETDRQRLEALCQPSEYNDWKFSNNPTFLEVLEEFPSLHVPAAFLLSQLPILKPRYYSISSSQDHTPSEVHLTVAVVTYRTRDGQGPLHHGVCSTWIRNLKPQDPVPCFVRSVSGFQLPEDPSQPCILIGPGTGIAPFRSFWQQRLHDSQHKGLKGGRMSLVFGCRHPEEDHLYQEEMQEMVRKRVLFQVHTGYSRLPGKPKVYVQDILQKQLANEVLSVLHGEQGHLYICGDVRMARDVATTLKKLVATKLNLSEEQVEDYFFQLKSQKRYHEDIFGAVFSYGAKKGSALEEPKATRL
Outline: (§3)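 HEK293 cells grown to ~70% confluence in DMEM/10% FBS with pen/strep, transiently transfected with 10 μg human or murine iNOS plasmid plus Fugene 6 for 4 h at 37 °C, 10% CO2. Cells replated at 5e5 cells/mL and dosed with compound at once; 1400W (100 μM final) as positive control. After 18 h, DAN (10 μg/mL final) in HCl (0.1 N final) added for 20 min at room temperature. Fluorescence read after NaOH (0.12 N final).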

[12] = Half life in mouse at 3 mg/kg, iv and 10 mg/kg, po; conditions: in vivo
[13] = Half life in mouse at 10 mg/kg, po; format: ADME, organism-based; parameters: dose 10 mg/kg, route oral; conditions: in vivo
[14] = molecular target: Nitric oxide synthase, inducible (Homo sapiens, UniProt P35228); assay: Inhibition of human iNOS expressed in HEK293 cells assessed as inhibition of nitric oxide production after 18 hrs using 2,3-diaminonaphthalene by fluorescence assay; format: cell-based; outline: as §3
Sequence of Nitric oxide synthase, inducible (Homo sapiens, UniProt P35228) (P35228 whole entry): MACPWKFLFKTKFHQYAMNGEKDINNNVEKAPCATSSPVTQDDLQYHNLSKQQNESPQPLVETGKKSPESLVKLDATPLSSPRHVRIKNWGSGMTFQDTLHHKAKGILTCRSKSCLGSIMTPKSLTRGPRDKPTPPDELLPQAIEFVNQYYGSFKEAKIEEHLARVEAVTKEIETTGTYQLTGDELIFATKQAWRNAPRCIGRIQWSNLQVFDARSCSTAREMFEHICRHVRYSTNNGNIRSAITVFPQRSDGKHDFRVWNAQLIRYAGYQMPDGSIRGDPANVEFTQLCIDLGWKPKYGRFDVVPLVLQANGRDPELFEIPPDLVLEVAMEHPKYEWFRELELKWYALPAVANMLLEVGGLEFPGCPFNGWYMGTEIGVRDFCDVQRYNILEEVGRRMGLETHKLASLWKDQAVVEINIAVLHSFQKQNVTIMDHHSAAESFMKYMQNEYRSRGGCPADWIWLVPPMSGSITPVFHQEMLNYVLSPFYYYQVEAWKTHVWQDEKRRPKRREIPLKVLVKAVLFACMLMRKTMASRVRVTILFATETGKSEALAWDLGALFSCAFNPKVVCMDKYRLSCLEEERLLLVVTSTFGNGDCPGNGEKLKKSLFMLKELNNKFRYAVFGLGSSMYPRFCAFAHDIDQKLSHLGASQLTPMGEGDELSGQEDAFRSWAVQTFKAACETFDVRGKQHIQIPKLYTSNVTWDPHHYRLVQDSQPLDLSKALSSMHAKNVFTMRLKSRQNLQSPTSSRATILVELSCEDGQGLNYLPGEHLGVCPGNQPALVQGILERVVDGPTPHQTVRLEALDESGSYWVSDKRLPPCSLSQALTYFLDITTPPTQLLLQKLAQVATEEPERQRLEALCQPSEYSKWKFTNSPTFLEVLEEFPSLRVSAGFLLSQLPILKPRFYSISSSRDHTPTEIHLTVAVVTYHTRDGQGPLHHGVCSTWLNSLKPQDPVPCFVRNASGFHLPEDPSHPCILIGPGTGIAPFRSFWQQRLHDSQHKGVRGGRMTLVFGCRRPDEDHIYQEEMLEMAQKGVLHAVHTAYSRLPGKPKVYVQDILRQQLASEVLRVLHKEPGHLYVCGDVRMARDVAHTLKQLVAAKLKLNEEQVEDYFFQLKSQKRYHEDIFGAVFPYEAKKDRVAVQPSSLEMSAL

[15] = Oral bioavailability in mouse at 10 mg/kg; format: ADME, organism-based; conditions: in vivo
[16] = Cmax in mouse at 3 mg/kg, iv and 10 mg/kg, po; format: ADME, organism-based; conditions: in vivo
[17] = Volume of distribution at steady state in mouse at 3 mg/kg, iv and 10 mg/kg, po; format: ADME, organism-based; conditions: in vivo, read-out: Vdss
Nitric oxide synthase 1 = Nitric oxide synthase 1 (Homo sapiens, UniProt P29475); assay: Inhibition of human nNOS expressed in HEK293 cells assessed as inhibition ionomycin induced nitric oxide production incubated for 24 hrs measured after 18 hrs of ionomycin challenge using 2,3-diaminonaphthalene by fluorescence assay; format: cell-based
Sequence of Nitric oxide synthase 1 (P29475 whole entry): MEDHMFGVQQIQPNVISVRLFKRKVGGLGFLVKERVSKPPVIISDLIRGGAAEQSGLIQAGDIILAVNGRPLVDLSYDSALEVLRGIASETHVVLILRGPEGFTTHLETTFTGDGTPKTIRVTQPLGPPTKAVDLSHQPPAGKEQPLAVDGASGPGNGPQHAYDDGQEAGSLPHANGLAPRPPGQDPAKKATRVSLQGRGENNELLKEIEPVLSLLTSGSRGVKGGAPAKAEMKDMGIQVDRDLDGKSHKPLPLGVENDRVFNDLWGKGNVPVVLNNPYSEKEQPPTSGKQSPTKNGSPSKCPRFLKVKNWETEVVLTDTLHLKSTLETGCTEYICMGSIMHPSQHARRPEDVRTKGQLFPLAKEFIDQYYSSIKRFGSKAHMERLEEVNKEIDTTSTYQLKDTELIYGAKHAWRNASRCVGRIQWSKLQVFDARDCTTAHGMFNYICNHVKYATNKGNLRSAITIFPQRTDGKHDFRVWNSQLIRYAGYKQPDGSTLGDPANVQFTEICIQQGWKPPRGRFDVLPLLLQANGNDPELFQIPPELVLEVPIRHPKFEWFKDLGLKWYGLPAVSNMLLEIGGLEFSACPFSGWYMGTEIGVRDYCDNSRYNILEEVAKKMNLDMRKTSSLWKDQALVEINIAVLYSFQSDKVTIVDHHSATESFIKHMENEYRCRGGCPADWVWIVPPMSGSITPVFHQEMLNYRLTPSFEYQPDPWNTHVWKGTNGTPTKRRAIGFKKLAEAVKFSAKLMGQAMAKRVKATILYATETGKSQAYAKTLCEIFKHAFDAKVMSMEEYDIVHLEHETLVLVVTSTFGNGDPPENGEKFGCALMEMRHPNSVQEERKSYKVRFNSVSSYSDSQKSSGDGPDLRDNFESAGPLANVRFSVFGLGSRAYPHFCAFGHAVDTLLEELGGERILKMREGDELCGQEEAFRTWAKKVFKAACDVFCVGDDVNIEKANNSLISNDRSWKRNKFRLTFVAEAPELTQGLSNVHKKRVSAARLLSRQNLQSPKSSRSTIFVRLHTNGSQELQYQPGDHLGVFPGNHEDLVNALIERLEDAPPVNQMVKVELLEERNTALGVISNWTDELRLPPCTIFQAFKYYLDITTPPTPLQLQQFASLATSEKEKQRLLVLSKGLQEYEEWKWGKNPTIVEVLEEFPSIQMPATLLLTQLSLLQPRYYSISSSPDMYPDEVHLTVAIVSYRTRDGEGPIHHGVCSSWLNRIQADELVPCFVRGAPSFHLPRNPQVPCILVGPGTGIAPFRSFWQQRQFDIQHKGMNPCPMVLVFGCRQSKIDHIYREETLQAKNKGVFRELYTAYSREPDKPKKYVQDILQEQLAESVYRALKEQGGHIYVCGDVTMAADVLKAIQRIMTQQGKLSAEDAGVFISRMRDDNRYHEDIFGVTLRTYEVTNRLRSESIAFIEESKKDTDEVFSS
Outline: (§4)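 HEK293 cells transfected for 4 h at 37 °C with human nNOS (10 μg) or human eNOS (15 μg) plasmid (Fugene 6, 3:1). Cells replated at 5e5 cells/mL and dosed with compound at once; SEITU (100 μM final) as positive control. After 24 h, cells activated with A23187 (83 nM final) for eNOS or ionomycin (30 μM final) for nNOS. NO read 18 h later as nitrite-DAN fluorescence.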

Homo sapiens [18] = species on record: Homo sapiens; assay: Ratio of IC50 for human nNOS to EC50 for human iNOS
[19] = AUC in mouse at 3 mg/kg, iv and 10 mg/kg, po; format: ADME, organism-based; conditions: plasma
Nitric oxide synthase 3 = molecular target: T2, Nitric oxide synthase 3 (Homo sapiens, UniProt P29474); assay: Inhibition of human eNOS expressed in HEK293 cells assessed as inhibition A23187 induced nitric oxide production incubated for 24 hrs measured after 18 hrs of […] challenge using 2,3-diaminonaphthalene by fluorescence assay; format: cell-based; outline: as §4
T2 sequence (P29474 whole entry): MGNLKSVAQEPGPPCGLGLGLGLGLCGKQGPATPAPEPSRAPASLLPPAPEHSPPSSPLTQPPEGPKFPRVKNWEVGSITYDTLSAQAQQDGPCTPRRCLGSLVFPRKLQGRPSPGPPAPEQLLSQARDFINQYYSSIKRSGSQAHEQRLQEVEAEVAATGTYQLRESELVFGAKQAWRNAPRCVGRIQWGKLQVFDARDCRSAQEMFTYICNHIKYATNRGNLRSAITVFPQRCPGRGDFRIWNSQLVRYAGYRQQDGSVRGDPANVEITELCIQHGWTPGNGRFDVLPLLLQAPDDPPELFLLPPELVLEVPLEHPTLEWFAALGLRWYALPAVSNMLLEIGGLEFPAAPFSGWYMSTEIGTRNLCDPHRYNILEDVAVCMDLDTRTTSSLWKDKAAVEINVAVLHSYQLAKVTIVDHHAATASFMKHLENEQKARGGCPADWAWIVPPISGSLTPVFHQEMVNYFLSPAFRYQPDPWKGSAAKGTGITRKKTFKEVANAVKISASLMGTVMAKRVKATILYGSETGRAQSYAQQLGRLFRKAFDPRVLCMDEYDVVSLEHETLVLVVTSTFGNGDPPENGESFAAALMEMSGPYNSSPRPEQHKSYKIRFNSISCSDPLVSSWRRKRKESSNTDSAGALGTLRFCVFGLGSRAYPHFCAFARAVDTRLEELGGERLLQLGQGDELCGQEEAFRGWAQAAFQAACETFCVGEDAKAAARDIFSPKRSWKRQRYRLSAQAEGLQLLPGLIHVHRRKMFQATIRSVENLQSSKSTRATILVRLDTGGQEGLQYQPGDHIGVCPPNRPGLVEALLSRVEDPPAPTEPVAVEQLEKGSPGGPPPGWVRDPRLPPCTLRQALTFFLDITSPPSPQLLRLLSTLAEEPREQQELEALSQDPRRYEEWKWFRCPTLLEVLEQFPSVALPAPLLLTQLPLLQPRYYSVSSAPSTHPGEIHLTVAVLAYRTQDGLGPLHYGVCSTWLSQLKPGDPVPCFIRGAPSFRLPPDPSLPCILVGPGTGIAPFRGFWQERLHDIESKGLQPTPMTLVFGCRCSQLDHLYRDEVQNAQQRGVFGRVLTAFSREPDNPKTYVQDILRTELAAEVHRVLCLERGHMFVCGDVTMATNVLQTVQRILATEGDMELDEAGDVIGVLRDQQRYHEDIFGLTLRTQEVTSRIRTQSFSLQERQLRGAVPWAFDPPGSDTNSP

Liver = assay: Half life in mouse liver microsomes assessed as formation of oxidation product and glucuronide conjugate; format: ADME, Microsome
Outline: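 Mouse liver microsomes run under combined phase I oxidation and phase II glucuronide conjugation; half-life reported in minutes.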

Mus musculus [20] = assay: Inhibition of LPS-induced iNOS activation in BALB/c mouse assessed as plasma nitrate levels at 30 mg/kg administered via oral gavage before LPS challenge measured after 6 to 8 hrs using 2,3-diaminonaphthalene by fluorescence assay relative to control; format: functional; outline: as §2
[21] = molecular target: T3, Nitric oxide synthase 3 (Homo sapiens) (UniProt P29474); assay: Inhibition of human eNOS expressed in HEK293 cells assessed as inhibition A23187 induced nitric oxide production at 100 uM incubated for 24 hrs measured after 18 hrs of […] challenge using 2,3-diaminonaphthalene by fluorescence assay; format: cell-based
T3 sequence (whole entry): T2 sequence (P29474 whole entry)

Row | SMILES | bioavailability [1] [%] | Vd [2] [L/kg] | Cmax [3] [ng/mL] | half-life [4] [h] | half-life [5] [h] | AUC [6] [ng·h/mL] | clearance [7] [mL/min/kg] | Ratio EC50 (Homo sapiens [9]) | EC50 [11] [nM] | half-life [13] [h] | EC50 [14] [nM] | Cmax [16] [ng/mL] | EC50 (Nitric oxide synthase 1) [nM] | Ratio EC50 (Homo sapiens [18]) | AUC [19] [ng·h/mL] | EC50 (Nitric oxide synthase 3) [nM] | t1/2 (Liver) [h] | further results
1 | Cl.O=c1cc(Cn2c(C3CCC3)nc3nccnc32)c2cccc(F)c2[nH]1 | 93 | 1.2 | 1800 | 6.8 | 10 | 23000 | 4.3 | – | – | – | – | – | – | – | – | – | – | –
2 | Cl.O=c1cc(Cn2c(C3CCC3)nc3nccnc32)c2ccc(F)c(F)c2[nH]1 | 63 | 3 | 3300 | 13 | 9 | 18000 | 6 | – | – | – | – | – | – | – | – | – | – | –
3 | CC(C)c1nc2ccccc2n1Cc1cc(=O)[nH]c2c(F)c(F)ccc12 | – | – | – | – | – | – | – | 14 | 4400 | 2.6 | 800 | 14000 | 650 | 0.8 | 19300 | 11300 | > 2 | ED50 (Mus musculus [8]): 6 mg/kg; clearance [10]: 5.9 mL/min/kg; half-life [12]: 2.1 h; bioavailability [15]: 58%; Vd [17]: 0.7 L/kg
4 | CN(C)c1ccnc2c1nc(C1CCC1)n2Cc1cc(=O)[nH]c2c(F)c(F)ccc12 | – | – | – | – | – | – | – | > 590 | 1800 | 1.4 | 170 | 400 | 1000 | 5.9 | 700 | > 100000 | 0.13 | inhibition in vivo at 30 mg/kg (Mus musculus [20]): 30%; inhibition [21]: < 50%
5 | Cl.O=c1cc(Cn2c(C3CC(F)(F)C3)nc3nccnc32)c2cccc(F)c2[nH]1 | 100 | 1.8 | 3400 | 6.6 | 6.1 | 21000 | 8.6 | – | – | – | – | – | – | – | – | – | – | –
6 | CC(C)Cc1nc2nccnc2n1Cc1cc(=O)[nH]c2c(F)c(F)ccc12.Cl | 59 | 19 | 210 | 21 | 15 | 3200 | 18 | – | – | – | – | – | – | – | – | – | – | –
7 | O=c1cc(Cn2c(C3CCC3)nc3ccccc32)c2ccc(F)c(F)c2[nH]1 | – | – | – | – | – | – | – | 23 | 2100 | 1.4 | 260 | 5700 | 320 | 1.2 | 10000 | 5900 | > 2 | ED50 (Mus musculus [8]): 4 mg/kg
